Measurements as given in ChEMBL document CHEMBL1157718, “Characterization of non-lipid autotaxin inhibitors” (Bioorg Med Chem, 2010).
Calls of active or inactive are those of the source.

Key:
[1] = target: T1, Glycerophosphocholine cholinephosphodiesterase ENPP6 (Homo sapiens) (UniProt Q6UWR7); assay: Inhibition of NPP6 expressed in human HEK293 cells at 10 uM; format: cell-based
T1 sequence (whole entry): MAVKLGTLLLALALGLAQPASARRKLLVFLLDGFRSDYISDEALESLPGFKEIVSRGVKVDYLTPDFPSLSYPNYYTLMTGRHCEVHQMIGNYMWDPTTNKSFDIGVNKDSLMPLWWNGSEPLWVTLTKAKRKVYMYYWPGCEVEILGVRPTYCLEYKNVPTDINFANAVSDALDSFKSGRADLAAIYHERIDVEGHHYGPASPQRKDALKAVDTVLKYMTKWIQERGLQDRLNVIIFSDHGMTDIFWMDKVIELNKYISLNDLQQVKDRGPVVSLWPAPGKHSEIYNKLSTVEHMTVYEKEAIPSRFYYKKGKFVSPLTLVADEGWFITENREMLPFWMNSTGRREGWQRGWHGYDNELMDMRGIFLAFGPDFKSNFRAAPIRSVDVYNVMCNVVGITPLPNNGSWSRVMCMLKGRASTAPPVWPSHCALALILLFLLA
How it was run: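 Enzyme was soluble NPP6 in unconcentrated serum-free conditioned medium from transiently transfected HEK293 cells (48 h), making up one-third of the assay volume. Substrate was pNPPC at […] in 100 mM Tris-HCl pH 9.0, 500 mM NaCl, 0.05% Triton X-100, with inhibitor at 10 µM. A405 was read every 2 min and reported at 1 h, blank-subtracted and normalized to vehicle. Mean ± SD of ≥3 wells.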

[2] = target: T2, Ectonucleotide pyrophosphatase/phosphodiesterase family member 7 (Homo sapiens) (UniProt Q6UWV6); assay: Inhibition of NPP7 expressed in human HEK293 cells at 10 uM; format: cell-based
T2 sequence (whole entry): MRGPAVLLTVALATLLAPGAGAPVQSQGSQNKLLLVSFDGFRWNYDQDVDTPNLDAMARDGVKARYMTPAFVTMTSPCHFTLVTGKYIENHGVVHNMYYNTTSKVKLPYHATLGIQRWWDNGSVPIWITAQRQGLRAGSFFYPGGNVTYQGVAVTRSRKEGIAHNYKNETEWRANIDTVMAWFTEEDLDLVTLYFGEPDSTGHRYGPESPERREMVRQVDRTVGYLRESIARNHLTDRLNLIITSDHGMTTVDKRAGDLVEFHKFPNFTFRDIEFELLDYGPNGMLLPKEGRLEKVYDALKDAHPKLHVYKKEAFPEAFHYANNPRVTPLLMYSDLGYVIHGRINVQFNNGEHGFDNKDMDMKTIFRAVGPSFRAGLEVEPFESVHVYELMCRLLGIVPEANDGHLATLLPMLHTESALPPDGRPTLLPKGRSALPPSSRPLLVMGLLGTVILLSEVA
How it was run: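 Enzyme was soluble NPP7 in concentrated (10 kDa cutoff) serum-free conditioned medium from transiently transfected HEK293 cells, making up one-third of the assay volume. Substrate was pNPPC at […] in 50 mM Tris-HCl pH 8.5, 150 mM NaCl, 10 mM taurocholic acid, no EDTA, with inhibitor at 10 µM. A405 was read every 2 min and reported at 1 h, normalized to vehicle after blank subtraction. Mean ± SD of ≥3 wells.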

[3] = target: T3, Autotaxin (Homo sapiens, UniProt Q13822)
[4] = target: T3, Autotaxin; remark: listed apart in the source
[5] = target: T3, Autotaxin; remark: listed apart in the source
[6] = target: T3, Autotaxin; remark: listed apart in the source
[7] = target: T3, Autotaxin; assay: Noncompetitive inhibition of autotaxin-mediated pNP-TMP hydrolysis by Michaelis-Menten analysis for enzyme-substrate complex
How it was run: (§1)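 ATX from ~10-fold concentrated serum-free conditioned medium of MDA-MB-435 cells, used without further manipulation. […] Absorbance at 405 nm read every 2 min gave initial rates. Km came from zero-inhibitor data. Ki (free enzyme) and K'i (enzyme–substrate complex) were fitted by non-linear models, and the mechanism was assigned by the lowest average percent residuals.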

[8] = target: T3, Autotaxin; assay: Noncompetitive inhibition of autotaxin-mediated pNP-TMP hydrolysis by Michaelis-Menten analysis; how it was run: as §1
[9] = target: T3, Autotaxin; assay: Competitive-type inhibition of autotaxin-mediated FS3 hydrolysis by Michaelis-Menten analysis
How it was run: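 ATX from ~10-fold concentrated serum-free conditioned medium of MDA-MB-435 cells. […] Buffer was 50 mM Tris pH 8.0 with salts and 30 µM charcoal-stripped BSA, 37 °C, fluorescence read every 2 min at ex 485/em 528. Initial rates were fitted to inhibition models, and the mechanism was assigned by lowest average percent residuals.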

## CCn1cc(C(=O)O)c(=O)c2cnc(N3CCN(C(=S)NC(=O)C4c5ccccc5Oc5ccccc54)CC3)nc21
[1]
  inhibition: inactive
[2]
  inhibition: inactive

## O=C(O)c1cccc(NC(=O)c2ccc3c(c2)C(=O)N(c2ccc(/N=N/c4ccccc4)cc2)C3=O)c1
[3]
  IC50: 12.8 µM
[1]
  inhibition: inactive
[4]
  Ki: 40.3 µM
[2]
  inhibition: inactive
[5]
  Ki: 15.1 µM

## CCn1cc(C(=O)O)c(=O)c2cnc(N3CCN(C(=S)Nc4cc(Cl)cc(Cl)c4)CC3)nc21
[6]
  IC50: 1.2 µM
[7]
  Ki: 6.5 µM
[8]
  Ki: 6.5 µM
[1]
  inhibition: inactive
[2]
  inhibition: inactive
[9]
  Ki: 1.9 µM

## CCn1c(SCC(=O)Nc2ccc(C(=O)O)cc2)nc2nc3c(cc2c1=O)CCCC3
[1]
  inhibition: inactive
[2]
  inhibition: inactive

## O=C(O)c1ccc(CN2C(=O)c3ccc(C(=O)c4ccc5c(c4)C(=O)N(Cc4ccc(C(=O)O)cc4)C5=O)cc3C2=O)cc1
[3]
  IC50: 12.8 µM
[1]
  inhibition: inactive
[2]
  inhibition: inactive
[9]
  Ki: 5 µM

## O=C(O)c1ccc(Oc2ccc(C(=O)c3ccc4c(c3)C(=O)N(c3cccc5ccccc35)C4=O)cc2)cc1
[3]
  IC50: 6.8 µM
[6]
  IC50: 6.8 µM
[1]
  inhibition: inactive
[4]
  Ki: 32.3 µM
[2]
  inhibition: inactive
[5]
  Ki: 5.8 µM
